Experimental data taken from ChEMBL document CHEMBL4715682, “Potent trifluoromethoxy, trifluoromethylsulfonyl, trifluoromethylthio and pentafluorosulfanyl containing (1,3,4-oxadiazol-2-yl)benzamides against drug-resistant Gram-positive bacteria” (RSC Med Chem, 2020).
Values after ≈ are worked out from the molar mass of the structure shown.

What was measured:
[1] = tested on: Staphylococcus aureus; test: Antibacterial activity against Staphylococcus aureus ATCC 25923 assessed as inhibition of visible bacterial growth incubated for 18 to 20 hrs by CLSI method; assay type: functional; conditions: time 18-20 hrs
Summary of the method: (§1)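 CLSI broth microdilution. Strains grown aerobically overnight on tryptic soy agar at 37 °C, adjusted to 0.5 McFarland and diluted in cation-adjusted Mueller–Hinton broth to about 5×10^5 CFU/mL. Compounds and control drugs serially diluted across the plate. Incubated aerobically at 37 °C for 18-20 h. MIC is the lowest concentration with no visible growth.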

[2] = tested on: Staphylococcus aureus; test: Antibacterial activity against methicillin-resistant Staphylococcus aureus ATCC 33592 assessed as inhibition of visible bacterial growth incubated for 18 to 20 hrs by CLSI method; assay type: functional; conditions: time 18-20 hrs; summary of the method: as §1

| SMILES | MIC [1] [µg/mL] | MIC [2] [µg/mL] |
| --- | --- | --- |
| O=C(Nc1nnc(-c2cccs2)o1)c1ccc(C(F)(F)F)cn1 | 64 (≈ 188 µM) | 32 (≈ 94 µM) |
| O=C(Nc1nnc(-c2cccs2)o1)c1ccc(OC(F)F)cc1 | 32 (≈ 94.9 µM) | 32 (≈ 94.9 µM) |
| O=C(Nc1nnc(-c2cccs2)o1)c1ccc(SC(F)F)cc1 | 4 (≈ 11.3 µM) | 4 (≈ 11.3 µM) |
